Source: PubChem
Rows were chosen to be rich in hits. Some 3.5% of all compounds tested hit in one or more screens of this group.
MrgX1 antag – antagonists of human MrgX1 receptor, primary screen, HEK293 cells, Fluo-4 calcium flux | B-score at 10 µM | hit rate 1.3% among 310,000 | BAM8-22 antagonism; active compounds read low | Mas-related G-protein coupled receptor member X1 (Homo sapiens), Q96LB2 | AID 588676, 2011;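 active = calcium-response B-score plate-corrected more than 3 library SD below zero, starting fluorescence within 5 deviations, no agonist response on first addition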;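 note: peak minus trough fluorescence over baseline after final BAM8-22 challenge near maximal dose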
Target sequence (Q96LB2 whole entry, looked up): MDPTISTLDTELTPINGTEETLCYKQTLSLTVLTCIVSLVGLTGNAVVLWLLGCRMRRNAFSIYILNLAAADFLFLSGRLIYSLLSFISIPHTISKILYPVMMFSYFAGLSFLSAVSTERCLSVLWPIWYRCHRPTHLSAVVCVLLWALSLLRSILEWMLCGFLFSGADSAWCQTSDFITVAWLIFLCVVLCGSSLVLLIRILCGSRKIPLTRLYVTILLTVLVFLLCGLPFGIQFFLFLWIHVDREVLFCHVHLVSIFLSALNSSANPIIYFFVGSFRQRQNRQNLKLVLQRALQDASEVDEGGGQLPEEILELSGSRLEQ
MrgX1 PAM – positive allosteric modulators of MrgX1, primary screen, HEK293 cells, Fluo-4 calcium flux; AID 588675, 2011; Mas-related G-protein coupled receptor member X1 (Homo sapiens), Q96LB2; B-score at 10 µM; hit rate 0.63% among 310,000; FDSS; active compounds read high;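 active = plate-corrected calcium response at least 3 library SD above typical, normal starting fluorescence, not activating the receptor alone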;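 note: compound read alongside a low EC10 to EC30 dose of BAM8-22 agonist; peak minus trough fluorescence over baseline measured at the second addition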
RGS4 pot – RGS4 potentiators or activators, primary screen, cell-based, HEK293 M3R inducible RGS4, calcium flux; hit rate 0.92% among 310,000; B-score at 10 µM; carbachol calcium flux Fluo4; active compounds read low; AID 463111, 2010;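 active = B-score of the integrated calcium signal more than 4 SD below the library mean, with starting fluorescence not abnormally high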;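 note: negative B-score means reduced calcium response which marks RGS4 activation or potentiation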
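System: HEK293 FlpIn-TREx cells, stable M3R, doxycycline-inducible RGS4. Timing: overnight RGS4 induction, 30 min dye load 37 °C, 20 min compound RT. Also added: carbachol, ECmax concentration. Measured by: Fluo4 fluorescence kinetic imaging of calcium. Evaluation: integrated calcium ratio converted to B score.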
RGS4 block – RGS4 inhibitors, primary screen, cell-based, HEK293 M3R inducible RGS4, calcium flux; Regulator of G-protein signaling 4 (Homo sapiens), P49798; Fluo-4 calcium flux; active compounds read high; triggered by carbachol at its EC20; B-score at 10 µM; hit rate 0.45% among 310,000; AID 463165, 2010;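 active = B-score, a plate-corrected calcium signal, over three deviations above library mean, with baseline fluorescence within five deviations of library mean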;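 note: RGS4 expression induced by doxycycline in cells with stable M3 receptor; B-score is computed from the integrated fluorescence ratio over baseline after carbachol; higher B-score means a larger calcium signal and so more RGS4 inhibition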
Target sequence (P49798 whole entry, looked up): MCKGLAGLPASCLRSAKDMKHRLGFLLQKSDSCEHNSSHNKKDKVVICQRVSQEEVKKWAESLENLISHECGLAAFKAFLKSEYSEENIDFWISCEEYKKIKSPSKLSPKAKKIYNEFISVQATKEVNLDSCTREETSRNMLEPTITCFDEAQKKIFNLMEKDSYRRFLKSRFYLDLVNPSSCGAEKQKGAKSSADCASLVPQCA
MrgX1 agonist – agonists of human MrgX1 receptor, primary screen, HEK293 cells, Fluo-4 calcium flux; AID 588627, 2011; hit rate 0.44% among 310,000; B-score at 10 µM; Mas-related G-protein coupled receptor member X1 (Homo sapiens), Q96LB2; Fluo-4 calcium fluorescence, agonist mode; active compounds read high;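 active = calcium response B-score plate-corrected fluorescence ratio at least 3 library SD, with starting fluorescence B-score inside 5 SD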
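Test system: HEK293 cells stably expressing human MrgX1 receptor; amount: 15,000 cells per well; doses: compound delivered in addition one of three; times: overnight plating before 1 h dye loading; detection: Fluo-4 NW calcium-flux fluorescence, kinetic read; read-out basis: B-scored fluorescence response ratio; controls: positive and negative controls per plate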
RGS4 activ val – reduced carbachol calcium response, RGS4-induced M3R cells, confirmation, RGS4 activator project, cell-based, HEK293 M3R/RGS4 inducible, calcium flux, duplicate. shares compounds with RGS4 pot. carbachol calcium flux Fluo4. inhibition, % at 10 µM. hit rate 89% among 1,100;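 active = inhibition above 3 SD of the buffer control wells, cut at about 41% in these data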;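 note: signal is the integrated peak-minus-minimum Fluo4 fluorescence over baseline ratio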
RGS4 act ctr – activity in cells without induced RGS4 expression; hit rate 82% among 1,100; shares compounds with RGS4 pot; inhibition, % at 10 µM; HEK293 M3R non-induced RGS4, Fluo4 calcium flux; after carbachol challenge at its EC90;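 active = inhibition exceeding 3 SD of buffer-only control wells, cut at about 26% in these data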;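 note: percent drop in integrated peak-minus-baseline over baseline Fluo4 ratio after carbachol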
Numbers without * were called inactive; i = inactive; . = no result given.

SMILES | MrgX1 antag | MrgX1 PAM | RGS4 pot | RGS4 block | MrgX1 agonist | RGS4 activ val | RGS4 act ctr
O=C(c1ccc(C(F)(F)F)cc1)C1CCCN(C2CCSCC2)C1 (configuration not stated) | i | i | -12.3* | i | i | 90.5* | 48.3*
CCN1C(=O)NC(=O)/C(=C\c2cn(CC(=O)N3CCCC3)c3ccccc23)C1=O | i | i | i | i | i | . | .
CC[C@H]1C2C[C@H]3[C@@H]4N(C)c5ccccc5C45C[C@H](C2[C@H]5O)N3[C@@H]1O (some centres not stated) | i | i | . | . | i | . | .
O=c1[nH]c(=O)n(CCC2=CCCCC2)c(O)c1/C=N/Nc1ccccc1 | i | i | i | i | i | . | .
Clc1ccc(OCC#CCN2CCCC2)cc1 | i | i | -9.62* | i | i | 54.0* | 0.0
COc1ccc(C(=O)C2CCCN(CCO)C2)c(C)c1 (configuration not stated) | i | i | i | i | i | . | .
CCOc1cc2c(cc1OCC)-n1cccc1C(c1ccc(F)cc1)NC2 (configuration not stated) | i | i | i | i | i | . | .
CCn1ccnc1CN1CCCC(C(=O)c2cccc(C(F)(F)F)c2)C1 (configuration not stated) | i | i | -9.94* | i | i | 93.0* | 87.3*
O=c1cc(C(F)(F)F)c2cc3c4c(c2o1)CCCN4CCC3 | i | i | -9.07* | i | i | 98.5* | 94.3*
Cc1nn(-c2ccccc2)c(Cl)c1C1C(C#N)=C(N)Oc2c1c(=O)oc1ccccc21 (configuration not stated) | i | i | i | i | i | . | .
COc1ccc(C(=O)C2CCCN(Cc3ccc(C)s3)C2)c(OC)c1 (configuration not stated) | i | i | i | i | i | . | .
O=C(c1ccc(Cl)cc1)C1CCCN(Cc2ccc3c(c2)OCCO3)C1 (configuration not stated) | i | i | -8.66* | i | i | 91.0* | 40.8*
OC(C#CCN1CCOCC1)(c1ccccc1)C1CCCC1 (configuration not stated) | i | i | -8.93* | i | i | 56.5* | 83.8*
CCC(C)N1Cc2ccccc2C1=N (configuration not stated) | i | i | i | i | i | . | .
O=C(c1cccc(Cl)c1)C1CCCN(Cc2cccc3cnccc23)C1 (configuration not stated) | i | i | -7.63* | i | i | 51.5* | 83.8*
COc1ccc(C(=O)C2CCCN(C3CSCCSC3)C2)c(C)c1 (configuration not stated) | i | i | -8.8* | i | i | 86.0* | 43.8*
O=C1CN=C(c2cc([N+](=O)[O-])ccc2Cl)c2cc([N+](=O)[O-])ccc2N1 | i | i | i | i | i | . | .
COP(=O)(NC(=O)C(Cl)(Cl)Cl)OC | i | i | i | i | i | . | .
CN1C(=O)/C(=C\c2ccc(N3CCCCCC3)cc2)C(=O)NC1=S | i | i | i | i | i | . | .
Cn1c(O)c(C(c2ccccn2)c2c(O)n(C)c(=S)[nH]c2=O)c(=O)[nH]c1=S | i | i | i | i | i | . | .
COc1ccc(C(=O)C2CCCN(C3CSCCSC3)C2)c(OC)c1 (configuration not stated) | i | i | -7.74* | i | i | 45.0* | 83.8*
Fc1ccc(C(OCCN2CCCC2)c2ccc(F)cc2)cc1 | i | i | -9.3* | i | i | 87.5* | 36.8*
CCOC(=O)C1(CCc2ccccc2)CCN(Cc2cccc3cnccc23)CC1 | i | i | -10.8* | i | i | 89.0* | 58.8*
COc1ccc(CN2CCCC(C(=O)c3cccc(Cl)c3)C2)cc1 (configuration not stated) | i | i | i | i | i | . | .
CCCCn1c(O)c(/C=N/NC(=O)c2ccncc2)c(=O)[nH]c1=O | i | i | i | i | i | . | .
SMILES | MrgX1 antag | MrgX1 PAM | RGS4 pot | RGS4 block | MrgX1 agonist | RGS4 activ val | RGS4 act ctr
CC(C)c1onc(C(=O)N2CCC3(CC2)OCCO3)c1[N+](=O)[O-] | i | i | i | i | i | . | .
COc1ccc(NC(=O)[C@@H](NC(=O)N2C[C@H]3C[C@@H](C2)c2cccc(=O)n2C3)C(C)C)cc1 | i | i | i | i | i | . | .
CN1CC=C(/C=C/c2ccc(-c3ccccc3)cc2)CC1 | i | i | -8.71* | i | i | 66.5* | 30.8*
CCN(CC)CCCOC(=O)C(OC)(c1ccccc1)c1ccccc1 | i | i | -11.1* | i | i | 91.0* | 86.3*
CC1CN=C(Nc2cccc3ccccc23)S1 (configuration not stated) | i | i | -8.48* | i | i | 0.0 | 0.0
CC(Cc1ccccc1Sc1ccccc1O)N(C)C (configuration not stated) | i | i | -8.58* | i | i | 93.0* | 91.3*
